From PubChem
PGC1a acetyl inh: lowers PGC1a acetylation signal in U2OS cells; AlphaScreen anti-acetyl-lysine; with virally co-expressed GCN5 acetyltransferase; inhibition, % at 15.6 µM; 350,000 compounds, 0.17% hits;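 active = every replicate shows inhibition of at least 40%; inconclusive = mean inhibition at least 40% but some replicate below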;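 also: 0% = neutral control wells and 100% = positive control wells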
SIRT5 inh: sirtuin-5 (human) deacylase inhibition | Purified SirT5, succinyl-peptide AMC, trypsin-coupled fluorescence | inhibition, % at 15 µM | 330,000 compounds, 1.1% hits | AID 652115; in the data active = inhibition above about 15%; inconclusive = no clear call, values can overlap the other calls
Target sequence (Q9NXA8 whole entry, looked up): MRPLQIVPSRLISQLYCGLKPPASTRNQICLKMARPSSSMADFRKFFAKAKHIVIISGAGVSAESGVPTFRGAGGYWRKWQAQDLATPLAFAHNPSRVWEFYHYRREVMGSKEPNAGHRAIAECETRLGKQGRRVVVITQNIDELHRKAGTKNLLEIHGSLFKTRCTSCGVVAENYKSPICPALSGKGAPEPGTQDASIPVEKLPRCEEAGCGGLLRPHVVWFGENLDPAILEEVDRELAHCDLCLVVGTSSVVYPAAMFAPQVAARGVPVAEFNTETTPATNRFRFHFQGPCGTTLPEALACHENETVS
DENV2 CPE rescue: protects cells from dengue virus 2 cytopathic effect; CPE inhibition, % at 9.99 µM; 350,000 compounds, 1.7% hits; DENV2-infected cells, cytopathic effect rescue, plate reader; AID 651640; in the data active = CPE inhibition above about 20%, passing the limit was not always enough; inconclusive = no clear call, values can overlap the other calls; tested in BHK-21 cells;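 also: 0% = median of neutral control wells and 100% = median of positive control wells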
C2C12 statin: protects C2C12 myotubes from simvastatin toxicity; ATP luminescence, 48 h; scaled: DMSO 0, geranylgeraniol control 100; rescue of ATP level, % at 7.49 µM; 330,000 compounds, 0.78% hits; AID 602340;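 active = mean ATP rescue above about 67%, or every replicate alone reaching that limit, limit read from the data, passing the limit was not always enough; inconclusive = no clear call, values can overlap the other calls; inactive = mean under the limit and some replicate under it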;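 also: myotubes were challenged with 10 µM simvastatin during compound exposure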
S100A4 MyoIIA: blocks human S100A4 binding to myosin IIA peptide; P26447; S100A4/TAMRA-MyoIIA peptide fluorescence polarization; inhibition, % at 10.7 µM; 360,000 compounds, 0.14% hits;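 active = mean inhibition of at least 70% across replicates, with every replicate also reaching that level; inconclusive = mean inhibition reaches 70% but some replicates fall short; inactive = mean inhibition below 70%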
Target sequence (P26447 whole entry, looked up): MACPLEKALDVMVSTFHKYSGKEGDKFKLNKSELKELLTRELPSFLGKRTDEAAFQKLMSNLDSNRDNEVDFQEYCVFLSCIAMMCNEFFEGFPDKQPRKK
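incubation = readout 5 min after mixing, signal stable up to 60 min | system = S100A4 monomer protein | buffer or medium = HEPES pH 7.2 with CaCl2, KCl, NaCl, DTT, Triton | benchmarks = neutral control DMSO, positive control TFP | also added = fluorescent myosin IIA peptide, 5 nM | compound dosing = one concentration per compound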
* hit, by the source's call; ? = inconclusive; / = not tested or not shown; ! = not active in a repeat. In the library only some 2.9% were active in any assay of this set; here they are far more common.

SMILES	PGC1a acetyl inh	SIRT5 inh	DENV2 CPE rescue	C2C12 statin	S100A4 MyoIIA
O=C(O)CSc1nc2ccccc2n1-c1ccccc1	2.3	1.6	2.9	/	-2.3
C[C@@H]1CN([C@H](C)CO)C(=O)c2cc(NC(=O)Nc3ccccc3)ccc2O[C@@H]1CN(C)Cc1ccc2c(c1)OCO2	0.2	3.0	?	-26.6	-13.2
COc1cc(/C=N/NC(=O)c2cc(-c3ccco3)nc3ccccc23)cc(OC)c1O	-3.5	1.1	30.8*	/	0.7
CC(C)(C)c1ccc(S(=O)(=O)NC(=O)C2(C)CCN2C(=O)CC2CCCCC2)cc1 (centres undefined)	12.9	0.3	-15.7	-1.1	8.7
O=C(CN1CCOCC1)NCC[C@@H]1CC[C@@H](NS(=O)(=O)c2ccc(Cl)cc2)[C@H](CO)O1	-1.5	-4.1	-10.0	-5.7	8.0
CCOC(=O)[C@@H]1[C@H]2COc3cc(OC)ccc3[C@H]2N2C(=O)N(c3cccc(F)c3)C(=O)[C@]12C	-4.0	/	104.2*	2.8	-1.7
NC(=NC(=O)c1ccc(Cl)cc1)N1N=CCC1c1ccccc1 (centres undefined)	-4.3	16.2*	-11.2	20.5	-0.3
O=S(=O)(c1ccc(F)cc1)N1CCCCN2[C@H](C1)[C@@H](c1ccc(C#CC3CCCC3)cc1)[C@@H]2CO	-5.2	1.2	-9.7	/	60.2
COCCNC(=O)C1CCCN(Cc2ccccc2)CC1 (centres undefined)	8.2	-6.9	-2.5	-1.0	-12.5
Cc1ccc(-c2ccc([C@@H]3[C@@H](CO)N4CCCCN(S(=O)(=O)c5cccc(C)c5)C[C@@H]34)cc2)cc1	4.3	16.6*	0.7	/	5.0
O=C1C[C@@H]2c3c(cccc3CN1Cc1ccc(Cl)cc1)C[C@@H](O)[C@H]2O	-7.5	/	-22.2	118.5*	-0.5
O=C(NC1CCCC1)[C@@H]1[C@@H](CO)[C@@H]2Cn3c(ccc(C4=CCCCC4)c3=O)[C@H]1N2CC1CC1	/	-15.4	-5.0	21.9	6.3
CC(C)(C)c1ccc(OC(=O)N2CCOCC2)cc1	7.5	15.7*	-5.0	-10.6	-4.2
COCC(=O)N1CC[C@H]2[C@@H]1c1cc(-c3ccc(OC)cc3)ccc1N(C)[C@H]2CO	-3.5	1.7	11.4	-7.0	-35.1
O=C1NN=C(c2ccccc2)CC1c1ccc(Cl)cc1Cl (centres undefined)	4.2	-7.4	7.1	3.2	-0.5
O=C(O)c1ccccc1	-13.1	-1.2	110.1*	2.0	-9.8
Cc1cc(N2CCN(C)CC2)nc2ccc(NC(=S)N3CCCCCC3)cc12	-7.3	20.4*	5.0	6.1	0.6
O=C(c1cccc(F)c1)N1CCCC(C(=O)N2CCCCCC2)C1 (centres undefined)	-8.8	27.1*	3.2	12.8	-1.2
COc1ccc(N(CC(=O)NCc2ccco2)S(C)(=O)=O)cc1	/	/	/	3.3	/
Cn1c(=O)c2cc(NC(=O)NCc3ccccc3)ccc2n1Cc1cccc(C(F)(F)F)c1	8.8	/	10.0	-2.7	2.1
CO[C@H]1CN(C)C(=O)c2cc(NC(=O)c3ccccc3F)ccc2OC[C@@H](C)N(CC2CC2)C[C@@H]1C	-6.1	-2.9	-1.7	20.4	6.3
C[C@@H]1CN([C@H](C)CO)C(=O)c2cc(NC(=O)c3ccccc3)ccc2O[C@@H](C)CCCCO[C@@H]1CN(C)S(C)(=O)=O	6.2	0.8	0.4	-5.8	51.3
C[C@H]1CN([C@@H](C)CO)C(=O)Cc2cc(NS(=O)(=O)c3ccc(Cl)cc3)ccc2O[C@H]1CN(C)Cc1ccc(Cl)c(Cl)c1	-0.6	6.2	8.2	29.4	25.3
CCC(=O)N(C)C[C@@H]1Oc2ncc(Br)cc2C(=O)N([C@H](C)CO)C[C@H]1C	-4.0	-4.1	28.6*!	5.7	0.3
CCc1ccc2c(F)cccc2n1	3.9	-1.1	60.1*	1.4	14.3
Cc1ccccc1OCCOC(=O)c1cc(S(=O)(=O)N2CCOCC2)ccc1C	/	-5.2	71.7*	12.4	4.0
COc1cccc(N/N=C(\C#N)S(=O)(=O)C(C)(C)C)c1	-1.9	18.3*	-1.3	/	-5.3
